These results are taken from ChEMBL document CHEMBL1136047, “Discovery of N-[2-[2-[[3-methoxy-4-(5-oxazolyl)phenyl]amino]-5-oxazolyl]phenyl]-N-methyl-4- morpholineacetamide as a novel and potent inhibitor of inosine monophosphate dehydrogenase with excellent in vivo activity” (J Med Chem, 2002).

For data set [1], the target named is T1, Inosine-5'-monophosphate dehydrogenase 2 (Homo sapiens, UniProt P12268). The data set is described as follows: Inhibition of human inosine-5'-monophosphate dehydrogenase 2.
For a further data set, the system named is CCRF-CEM. The experiment in a line: In vitro secondary T-cell (CEM) proliferation assay. Format: functional, cell-based. As to conditions: Homo sapiens. In short, it runs like this:
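Inhibition of CEM T-cell line proliferation. IC50 in μM, reported as the mean of n = 3 determinations.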

The nature of data set [2]: Bioavailability was evaluated after 20 uM/kg of peroral administration. The following applies: rat, in vivo, po, read-out: Bioavailabiility. Format: ADME, organism-based. The gist of the method:
(§1)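 Pharmacokinetics measured in rats.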

Data set [3] is described as follows: Cmax was evaluated after 20 umol/kg of peroral administration. The arrangement: dose 20 umol/kg, route oral. The following applies: rat, in vivo, po. In kind it is ADME, organism-based. The gist of the method: as §1
Data set [4] can be described thus: Half-life was evaluated after 20 uM/kg of peroral administration. Format: ADME, organism-based. As to conditions: rat, in vivo, po. In short, it runs like this:
as §1

For data set [5], the system named is Rattus norvegicus. The data set is described as follows: Area under the curve was evaluated after 10 uM/kg of intra arterial administration. Format: ADME, organism-based. The following applies: in vivo, other. The gist of the method: as §1
The nature of data set [6]: Vss was evaluated after 10 uM/kg of intra arterial administration. The following applies: rat, in vivo, read-out: Vss. Format: ADME, organism-based. The gist of the method: as §1
Data set [7] can be described thus: Half-life was evaluated after 10 uM/kg of intra arterial administration. In kind it is ADME, organism-based. As to conditions: rat, in vivo. The gist of the method:
as §1

The nature of data set [8]: Plasma clearance was evaluated after 10 uM/kg of intra arterial administration. In kind it is ADME, organism-based. As to conditions: rat. The gist of the method: as §1
For data set [9], the system named is Rattus norvegicus. The experiment in a line: Area under the curve was evaluated after 20 uM/kg of peroral administration. Format: ADME, organism-based. The following applies: in vivo, po. The gist of the method: as §1
Data set [10] deals with T1, Inosine-5'-monophosphate dehydrogenase 2. The data set is described as follows: In vitro concentration that causes 50% inhibition of Inosine-5'-monophosphate dehydrogenase 2. In short, it runs like this:
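Inhibition of IMPDH type II catalytic activity. IC50 reported as the mean of n = 3 determinations.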

The term IC50 denotes the concentration needed to halve the response being measured. Higher therefore signals lower potency. With `CNCC(=O)N(C)c1ccccc1-c1cnc(Nc2ccc(-c3cnco3)c(OC)c2)o1`, the IC50 in data set [1] turned out to be 22 nM; with CCRF-CEM, 960 nM.

Regarding `COc1cc(Nc2ncc(-c3ccccc3N(C)C(=O)CN3CCN(C)CC3)o2)ccc1-c1cnco1`, the IC50 came out at 17 nM in data set [1] and 940 nM in the data set with CCRF-CEM.

As to `CCOC(=O)c1ccccc1-c1cnc(Nc2ccc(-c3cnco3)c(OC)c2)o1`, the values for the IC50 (in [1]; in the data set with CCRF-CEM) were 127 nM and over 10000 nM, respectively.

The term Cmax denotes the maximum level reached in the sampled fluid or tissue. A word on the half-life: it is the time in which the quantity being followed falls by half. Low values mean fast loss, high ones slow loss. What is called AUC is concentration integrated over time. Low readings indicate low exposure, high ones high exposure. As usually defined, the clearance is the rate of elimination divided by the concentration. A high value points to efficient removal. As to `COc1cc(Nc2ncc(-c3ccccc3N(C)C(=O)CN3CCOCC3)o2)ccc1-c1cnco1`, in data set [2], the bioavailability stood at 25%. In addition, in [3], the Cmax is 1500 nM. In addition, the IC50 in [1] is 12 nM. Also, the half-life is 2.5 h in [4] and 5.9 h in data set [7]. For the same compound, the exposure (AUC) in the data set on Rattus norvegicus [5] is 2.37 µM·h; with Rattus norvegicus [9] it was 1.2 µM·h. In addition, in data set [6], the Vd worked out at 2.1 L/kg. This compound displayed a clearance in [8] of 71 mL/min/kg.

Take `COc1cccc(-c2cnc(Nc3ccc(-c4cnco4)c(OC)c3)o2)c1`: the results for the IC50 (in data set [1]; in the data set on CCRF-CEM) were 97 nM and over 10000 nM, respectively.

In the case of `COc1cc(Nc2ncc(-c3ccccc3N(C)C(=O)CCN3CCOCC3)o2)ccc1-c1cnco1`, the IC50 was 13 nM in [1] and 680 nM with CCRF-CEM.

In the case of `COc1cc(Nc2ncc(-c3ccccc3N(C)C(=O)Cn3cncn3)o2)ccc1-c1cnco1`, the figures for the IC50 (in data set [1]; with CCRF-CEM) were 13 nM and 650 nM, respectively.

In the case of `COc1cc(NC(=O)Nc2cccc(CNC(=O)O[C@H]3CCOC3)c2)ccc1-c1cnco1` [MERIMEPODIB], the IC50 amounted to 10 nM in data set [1] and 430 nM with CCRF-CEM.

Take `COc1ccc(-c2cnc(Nc3ccc(-c4cnco4)c(OC)c3)o2)cc1`: the IC50 was found to be 115 nM in data set [1] and 9000 nM with CCRF-CEM.

`COc1cc(Nc2ncc(-c3ccccc3NC(C)=O)o2)ccc1-c1cnco1`: the results for the IC50 (in data set [1]; in the data set with CCRF-CEM) were 30 nM and 1000 nM, respectively.

As to `COc1c(C)c2c(c(O)c1C/C=C(\C)CCC(=O)O)C(=O)OC2` [MYCOPHENOLIC ACID], the IC50 with CCRF-CEM turned out to be 340 nM.

Regarding `COc1cc(Nc2ncc(-c3ccccc3N(C)C(=O)CNC(C)(C)C)o2)ccc1-c1cnco1`, the IC50 in data set [1] came to 20 nM; in the data set on CCRF-CEM it was 700 nM.

For the compound `COc1cc(Nc2ncc(-c3cccc(C)c3)o2)ccc1-c1cnco1`, the IC50 in data set [1] was 70 nM; with CCRF-CEM, over 10000 nM.

Take `COc1cc(Nc2ncc(-c3ccccc3C)o2)ccc1-c1cnco1`: the IC50 in data set [1] was 25 nM; with CCRF-CEM, over 10000 nM.

Turning to `COc1cc(Nc2ncc(-c3ccc(C)cc3)o2)ccc1-c1cnco1`, the IC50 is 85 nM in data set [1] and over 10000 nM with CCRF-CEM.

Regarding `COc1cc(Nc2ncc(-c3ccccc3N(C)C(C)=O)o2)ccc1-c1cnco1`, the IC50 amounted to 18 nM in [1] and 730 nM in the data set on CCRF-CEM.

Regarding `COc1cc(Nc2ncc(-c3ccccc3N(C)C(=O)CN(C)C)o2)ccc1-c1cnco1`, the IC50 is 15 nM in data set [1] and 1000 nM with CCRF-CEM.

For `COc1cc(Nc2ncc(-c3ccccc3C(=O)N(C)C)o2)ccc1-c1cnco1`, the IC50 in data set [1] was determined as 141 nM; in the data set with CCRF-CEM it was 9000 nM.

By inhibition is commonly meant the percentage by which the read-out fell short of the control. Low readings indicate a response near the control, high ones a response far below the control. The compound `COc1cc(Nc2ncc(-c3ccccc3C(=O)O)o2)ccc1-c1cnco1` returned an inhibition in [10] of 11%.

For the compound `COc1cc(Nc2ncc(-c3ccccc3OC)o2)ccc1-c1cnco1`, the IC50 is 23 nM in [1] and 7000 nM in the data set on CCRF-CEM.

In the case of `CCc1nc(Nc2ccc(-c3cnco3)c(OC)c2)oc1-c1ccccc1`, the IC50 in data set [1] was 86 nM; in the data set on CCRF-CEM it was over 10000 nM.

For the compound `COc1cc(Nc2ncc(-c3ccccc3)o2)ccc1-c1cnco1`, the IC50 in data set [1] was 20 nM; in the data set on CCRF-CEM it was 7000 nM.

With `COc1cc(Nc2nc(C)c(-c3ccccc3)o2)ccc1-c1cnco1`, the IC50 in data set [1] is 27 nM; in the data set with CCRF-CEM it was 9000 nM.

In the case of `CNC(=O)c1ccccc1-c1cnc(Nc2ccc(-c3cnco3)c(OC)c2)o1`, the values for the IC50 (in [1]; in the data set on CCRF-CEM) were 104 nM and 8000 nM, respectively.

Take `COc1cc(Nc2ncc(-c3ccccc3N(C)C(=O)Cn3cccn3)o2)ccc1-c1cnco1`: the IC50 in data set [1] was found to be 11 nM; in the data set on CCRF-CEM, 890 nM.
